Fibroblast inh: blocks proliferation of human lung fibroblasts | LL 47 human lung fibroblast viability, ATP luminescence; hits give low values | viability, % at 10 µM | 85,000 tested, 1.1% active | AID 719;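 active = viability at or below 50% in the single dose screen; inactive = viability above 50%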;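 also: compound exposure lasted 72 h before the ATP readout; 100% = median luminescence of untreated cell-only wells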
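Test system: LL 47 human lung fibroblasts; Quantity: 1,150 cells/well; Buffer or medium: IMEM plus 15% FBS; Dosing: tenfold compound dosing solution, DMSO at 0.1%; Timing: overnight cell rest, 72 h compound treatment at 37 °C; Detection: ATP-based CellTiter-Glo luminescent readout; Read-out basis: viability percentage against median untreated-cell control; Controls: cell-only wells, no compound.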
PTEN del growth: PTEN-deleted cell growth suppression. HCT116 PTEN-null viability, CellTiter-Glo, 60 h; hits give low values. viability, % at 10 µM. 140,000 tested, 1.2% active. AID 827;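 active = viability at or below a set limit, 4 SD under the median of all tested compounds, cut at about 3.7% in these data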;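 also: PTEN knockout HCT116 line with beta catenin targeted HCT116 as companion control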
H69AR growth 86K: growth inhibitors of human H69AR lung tumor cells; viability, % at 10 µM; 85,000 tested, 6% active; H69AR lung tumor viability, ATP luminescence, 72 h; hits give low values;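 active = viability at or below 40%; inactive = viability above 40%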;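 also: multidrug resistant small cell line overexpressing MRP-1 efflux transporter; 100% = mean luminescence of untreated control wells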
HUVEC prolif 384: human endothelial cell proliferation inhibition | AID 648 | HUVEC proliferation, CellTiter-Glo luminescence, 72 h; hits give low values | viability, % at 10 µM (by protocol) | 86,000 tested, 1.1% active;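 active = viability at or below 30%; inactive = viability above 30%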;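 also: 100% = median luminescence of DMSO-only cell control wells on each plate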
HCT116 bCat-KO: beta-catenin-lacking colon tumor cell growth suppression. HCT116 beta-catenin knockout viability, CellTiter-Glo, 60 h; hits give low values. viability, % at 10 µM. 140,000 tested, 1.5% active. AID 818;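 active = viability at or under a set limit, the compound median less 4 SD, cut at about 6% in these data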;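 also: 0% = Hyamine 1622 control at 20 µM and 100% = untreated cell control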
Phagocytosis inh: inhibitors of macrophage phagocytosis; J774A.1 macrophage IgG-bead phagocytosis, imaging; inhibition, % at 5 µM; 110,000 tested, 0.07% active;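 active = inhibition above the mean of the plate negative controls plus 5 SD, cut at about 13% in these data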;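 also: phagocytic index as fraction of beads internalized from green versus red external bead signal; plate controls were DMSO negative control for no effect and cytochalasin-D positive control for full effect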
Numbers without * were called inactive; nt = no result shown; [ ] = remark or other dose. The sample as a whole holds a higher share of hits than the screen did.

SMILES	Fibroblast inh	PTEN del growth	H69AR growth 86K	HUVEC prolif 384	HCT116 bCat-KO	Phagocytosis inh
c1ccc(Nc2nc(N3CCCCC3)nc(N3CCNCC3)n2)cc1	nt	1.4*	nt	nt	1.5*	1.7
CCN1CCN(c2ncnc3c2oc2nc(C(C)C)c4c(c23)CCC4)CC1	98.4	nt	63.9	88.2	nt	-0.7
OC(CNCCC1C=Nc2ccccc21)Cn1c2ccc(Cl)cc2c2cc(Cl)ccc21 (centres undefined)	nt	1.5*	nt	nt	1.2*	0.6
O=C(CSc1ncc(-c2ccc(F)cc2)n1Cc1ccco1)Nc1ccc2c(c1)OCO2	100.8	69.1	25.3*	63.2	64.5	-1.0
CNc1ccc(/C=C/C(=O)c2ccc(C)cc2)cc1[N+](=O)[O-]	nt	19.8	nt	nt	20.8	-5.0
CC1(C)Cc2c(c(N3CCOCC3)nc3snc(N)c23)CO1	3.5*	1.9*	94.5	58.2	1.9*	-0.7
O=S(=O)(CC(CN1CCCC1)N1CCCC1)c1ccc2ccccc2c1 (centres undefined)	3.5*	2.1*	1.9*	18.4*	1.9*	nt
O=C(CSc1nnc(-c2cccs2)n1-c1ccccc1)N1CCc2ccccc21	nt	nt	16.2*	94.8	nt	nt
Cc1cc(NC(=O)c2cnn3c(C(F)F)cc(-c4ccccc4)nc23)no1	89.6	82.7	24.6*	76.5	94.9	-0.5
Cc1c(C(=O)OCC(C)C)[nH]c2c1C(=O)CC(c1cccs1)C2 (centres undefined)	51.6	15.4	20.9*	44.9	12.8	4.0
Cc1nc(N)sc1C(=O)N/N=C/c1c[nH]c2ccccc12	nt	40.2	nt	nt	42.6	-0.2
CCn1nc(C(=O)OC(C(=O)c2c[nH]c3ccccc23)c2ccccc2)c2ccccc2c1=O (centres undefined)	nt	85.5	nt	nt	89.2	0.5
N#CCCn1cc(/C=N/O)c(-c2ccc(-c3ccccc3)cc2)n1	74.2	38.6	31.8*	56.1	47.4	-0.5
Cc1cc(NC(=O)c2c(-c3ccccc3Cl)noc2C)no1	nt	92.5	nt	nt	92.0	1.6
COc1ccc(C2=NCCn3cccc32)c(OC)c1	nt	77.8	nt	nt	96.4	-3.1
O=S(=O)(NCCc1ccccc1)c1ccc(Cl)nc1	nt	95.5	nt	nt	96.8	-8.6
CCOC(=O)c1cnc(-n2nc(C)cc2C)nc1NNc1nc(-c2ccccc2)cc(-c2ccccc2)n1	nt	4.4	nt	nt	4.5*	-12.2
CC1CCN(C(=O)CSc2ccc(-c3ccc(F)cc3)nn2)CC1	97.1	102.7	89.8	105.9	107.7	-2.7
Cc1ccc(NC(=O)C2CCN(S(C)(=O)=O)CC2)cc1	89.4	87.3	104.1	104.2	90.6	nt
CCOc1cc(C(=O)Nc2ccc(S(=O)(=O)N3CCOCC3)cc2)cc(OCC)c1OCC	91.0	89.3	89.8	90.6	84.7	-0.3
CN(C)CCCNC(=O)/C(=C\c1ccc(-c2ccc(Br)cc2)o1)NC(=O)c1ccccc1	nt	1.8*	nt	nt	1.8*	-5.6
O=C(NC(c1ccc(Cl)cc1)c1c(O)ccc2ccccc12)c1ccccc1 (centres undefined)	nt	0.6*	nt	nt	1.1*	-8.2
O=C(Nc1cccc(-c2nc3ccccc3[nH]2)c1)c1ccco1	95.5	83.7	34.1*	76.7	96.4	-1.2
COc1ccc(NC(=O)/C(C#N)=C/c2ccc(OCc3ccccc3F)cc2)cc1	nt	89.0	nt	nt	98.7	-12.9
O=C(Nc1ccc(Cl)cc1C(=O)Nc1ccncc1)c1ccco1	69.6	78.5	35.8*	72.7	68.0	nt
SMILES	Fibroblast inh	PTEN del growth	H69AR growth 86K	HUVEC prolif 384	HCT116 bCat-KO	Phagocytosis inh
CC1=C(C)/C(=N\OS(=O)(=O)c2ccc(C)cc2)C=CC1=O	nt	1.7*	nt	nt	1.8*	4.0
COc1ccc(N/N=C(/N=Nc2nc(C)cc(=O)[nH]2)c2ccccc2)cc1	16.2*	8.0	27.4*	20.7*	12.6	0.1
Cc1cc(=O)[nH]c(N=N/C(=N/Nc2ccccc2C)c2ccccc2)n1	24.4*	3.6*	25.9*	11.8*	6.6	3.4
COc1ccc(C2N(c3cc(Cl)ccc3OC)C(=O)C3CCCN32)cc1OC (centres undefined)	100.3	97.8	83.2	99.5	95.4	-0.4
Cc1onc(-c2c(F)cccc2Cl)c1C(=O)Nc1sc2c(c1C#N)CCC(C(C)(C)C)C2 (centres undefined)	71.8	74.2	79.9	75.5	74.4	nt
COCCCNC(=O)c1cc2c(-c3ccc(Cl)cc3)nn(C)c2s1	74.3	94.4	74.3	55.8	87.5	nt
COCCNC(=O)c1cccc(Nc2nc(-c3ccccc3)c3cc(Cl)ccc3n2)c1	nt	50.7	nt	nt	53.0	-12.6
Cc1ccc2nc(-c3cccc(N)c3)[nH]c2c1	75.2	66.0	48.8	73.1	60.3	nt
Cc1ccc(N=Nc2c(N)[nH]n3c(=O)cc(-c4ccccc4)nc23)cc1	nt	13.0	nt	nt	7.2	nt
CCCCNC(=O)NCc1cnn(C)c1C	nt	91.6	nt	nt	98.1	-4.2
Cc1cc(=O)[nH]c2ccc(Cl)cc12	95.0	105.6	86.2	24.1*	98.1	nt
Cc1ccc(-c2nc3cccnc3o2)cc1NC(=O)COc1ccc(C(C)(C)C)cc1	81.6	58.0	43.6	18.4*	67.1	-0.2
CCCOc1cccc(C2/C(=C(/O)c3ccncc3)C(=O)C(=O)N2CCCN(C)C)c1 (centres undefined)	96.5	nt	91.2	100.7	nt	-0.2
COc1ccc(S(=O)(=O)NCCC(C)C)cc1C	88.9	95.0	84.8	100.5	88.5	0.5
COc1cc(OC)cc(C(=O)Nc2cc(NC(=O)c3ccco3)ccc2OC)c1	93.8	87.7	36.7*	83.5	89.6	-0.7
O=C(CSc1nnnn1-c1ccccc1)CC(=O)Nc1ccc(Cl)cc1	83.3	82.3	17.3*	63.7	83.6	-0.9
Cc1cnc(Nc2nc3ccccc3o2)nc1C(=O)Nc1cccc(C(F)(F)F)c1	44.3*	33.2	1.3*	45.4	70.8	nt
CC(=O)N1CCCc2cc(S(=O)(=O)N3CCN(c4ccccn4)CC3)ccc21	90.9	84.1	87.7	100.6	90.2	-4.1
c1ccc2c(c1)OCC(c1csc3ncnc(N4CCCCC4)c13)O2 (centres undefined)	nt	67.7	81.8	113.2	58.6	nt
CCN1CCN(CCCOc2ccc(-c3ccccc3)cc2)CC1	51.3	2.0*	18.6*	48.1	1.8*	0.6
Cc1noc2ncnc(Sc3ccc(Cl)cc3)c12	56.5	83.2	1.8*	47.3	83.0	0.6
Cc1cc(C(=O)Nc2c(C)nn(Cc3c(Cl)cccc3Cl)c2C)no1	93.4	92.0	109.5	98.9	87.6	-1.1
OCCN1CCN(CCCN2c3ccccc3Sc3ccc(C(F)(F)F)cc32)CC1	47.2*	1.5*	0.8*	2.9*	1.7*	nt
Cc1noc(/C=C/c2ccco2)c1S(=O)(=O)N1CCC(C(=O)N(C)Cc2ccccc2)CC1	98.3	68.1	71.4	93.9	73.6	-0.1
CCOCC(O)CNc1ccccc1 (centres undefined)	nt	97.5	nt	nt	98.8	-5.6
COc1cc(C2C(C#N)=C(N)Oc3cc(O)ccc32)cc2c1OCO2 (centres undefined)	89.5	62.2	23.5*	41.9	67.2	0.0

Source: PubChem BioAssay
